Bfl-1 A1 inh: caspase 3/7 activation in MEF A1-2A-BIM cells, primary screen, A1 inhibitor project, cell-based, luminescence, HTS; Caspase-Glo 3/7 luminescence, 3 h; percent of clofoctol response, vehicle zero; caspase activation, % (test concentration not listed); hit rate 0.066% among 330,000; AID 2462, 2010;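 active = over half of replicate activation scores above 10%, or exactly half above 10 with the replicate mean above 10; inconclusive = replicate mean below 10 yet half the replicates above 10; inactive = over half of replicates below 10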
T cruzi repl: inhibitors of intracellular T. cruzi growth, primary screen, luminescence, NIH3T3 host cells | T. cruzi beta-gal in NIH3T3, 90 h | inhibition, % (concentration not given with the values) | hit rate 1.4% among 300,000 | AID 1885, 2009;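 active = mean inhibition across valid replicates above about 55%, limit read from the data; inconclusive = mean below that limit but half or more replicates reach it; inactive = mean below it, under half of replicates reach it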;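 also: signal also drops with host cell toxicity which is not excluded here; 0% = plate median of DMSO wells and 100% = zero luminescence signal; higher percent means less beta-gal luminescence so fewer parasites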
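System: NIH/3T3 fibroblasts plus reporter T. cruzi. Medium: DMEM plus 2% FBS. Probe or stimulus: 5000 reporter trypomastigotes per well. Compound: single 50 nL compound addition per well in DMSO. Incubation: co-culture of at least 90 h after 3 h attachment. Detection: GalScreen β-gal luminescence, detergent lysis, 60 min. Evaluation: parasite load inhibition, %.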
KLF5 inhibitor: KLF5 expression inhibitors, primary screen, DLD-1 cells, luminescence | hit rate 0.23% among 290,000 | inhibition, % at 5 µM | DLD-1 KLF5 promoter-luciferase reporter;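 active = inhibition above a per-plate limit of that plate's mean compound inhibition plus 3 SD, cut at about 60% in these data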;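 also: 0% = DMSO wells and 100% = LY294002 at 200 µM; higher means less KLF5 promoter-driven luciferase light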
Beta apoptosis: inhibitors of cytokine-induced beta cell apoptosis, primary screen, luminescence; INS-1E cytokine-induced death, ATP luminescence, 48 h; percent of positive-control rescue, neutral wells zero; protection from apoptosis, % (concentration not given with the values); hit rate 0.8% among 300,000; AID 435005, 2010;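 active = Every replicate reaches about 75%, or at least half do and their mean reaches it too, limit read from the data; inconclusive = At least half of replicates reach the limit but their mean does not; inactive = Under half of replicates reach the limit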;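 also: 0% = cytokine-treated negative control wells and 100% = positive control rescue; higher means more ATP so stronger rescue from cytokine killing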
HIF act: HIF pathway transcriptional activators, primary screen, cell-based, U2OS HRE-luciferase, luminescence; hit rate 0.32% among 300,000; U2OS HRE-luciferase reporter; normalized: DMSO 0%, desferrioxamine 100%; activation, % at 7.5 µM (by protocol);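 active = mean activation of at least 10% of the iron chelator positive control signal, with at least half of replicates also reaching 10%; inconclusive = mean and replicate majority disagree about reaching 10%; inactive = mean and most replicates under 10%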
* = called active by the depositor; ? = inconclusive; nt = not tested or not shown. An excerpt weighted towards active compounds, which were near 2.3% of everything screened.

SMILES	Bfl-1 A1 inh	T cruzi repl	KLF5 inhibitor	Beta apoptosis	HIF act
CSCCC(=O)Nc1cc(S(=O)(=O)N2CCOCC2)ccc1N1CCN(C)CC1	-0.1	64.5*	-47.2	-3.6	-0.2
Cc1ccc(C)c(-c2cc(C(=O)Nc3cccc(C(=O)O)c3)c3ccccc3n2)c1	0.2	-8.4	-33.6	-6.8	39.4*
COc1ccccc1NC1=C(NC(C)=O)C(=O)c2ccccc2C1=O	nt	-3.0	-47.7	nt	-0.7
CCN(CC1CCCN(CCc2cccc(OC)c2)C1)C(=O)c1ccc(COC)o1 (stereo unspecified)	0.8	77.4*	-13.9	-1.1	2.6
COc1cc(OC)cc(C(=O)Nc2cccc(N3CCCC3)c2)c1	0.4	67.7*	-8.2	0.3	-0.2
Cc1cc(NC(c2cccnc2)c2ccc3cccnc3c2O)no1 (stereo unspecified)	-0.4	50.0	27.8	104.0*	22.0*
COCCCNc1nc2ccccc2nc1NS(=O)(=O)c1cccc(C)c1	0.4	6.1	-34.7	-2.3	-0.3
O=C(C[n+]1ccc2ccccc2c1)c1cccc2ccccc12	0.0	11.5	-14.7	4.7	0.0
CC(=O)c1cn(CCOc2ccc(F)cc2)c2ccccc12	-0.2	2.4	-20.4	16.7	1.3
O=S(=O)(c1ccc(Cl)cc1)c1snnc1-c1ccccc1	-1.0	60.0*	8.4	12.4	-0.8
C#CCOCCOCCOCCNc1nc(N2CCN(C(=O)CCCCCCCCCCNC(=O)[C@H]([C@@H](C)CC)n3cc(CCCCCN)nn3)CC2)nc(N2CCN(C(=O)CCCCCCCCCCNC(=O)[C@H](CO)n3cc(CCCCCN)nn3)CC2)n1	0.3	nt	nt	56.2	nt
COc1ccc(C(N)=O)c(OCC(=O)Nc2cc(C)on2)c1	1.7	nt	nt	-4.7	nt
CCCN(CCC)CCCNC(=S)Nc1ccc2nc(N3CCN(C)CC3)cc(C)c2c1	0.3	57.0*	-2.8	-2.4	0.1
CN(C)CCN(C(=O)c1ccc(S(=O)(=O)N(C)C)cc1)c1nc2cc3c(cc2s1)OCCO3	0.0	60.7*	-54.8	-8.0	0.6
CCN(CC)S(=O)(=O)c1cccc(-n2c(O)c(C=Nc3ccccc3C(=O)O)c3ccccc3c2=O)c1	-0.5	72.2*	-20.6	-15.6	1.3
Cc1ccccc1NC(=S)N1CCCC(c2nc3ccccc3[nH]2)C1 (stereo unspecified)	0.2	71.6*	-5.5	0.0	-0.2
N#C/C(=C\c1ccc(-c2ccccc2C(=O)O)o1)c1nc2ccccc2[nH]1	-0.3	-4.8	-11.8	-1.9	0.3
Nc1nc2nc(-c3cccs3)cc(C(F)(F)F)n2n1	1.1	-12.5	-27.7	-2.3	24.2*
Cc1cc(N2CCN(C)CC2)nc2ccc(NC(=O)c3ccccc3F)cc12	-0.7	65.3*	-73.7	0.1	4.5
CCCCc1ccc(NC(=O)CN(C)CC(=O)Nc2ccccc2Cl)cc1	17.9*	23.7	-34.2	1.6	0.9
CCCOc1ccc(CNC(=S)N/N=C/c2ccc([N+](=O)[O-])cc2)cc1	1.2	61.2*	-26.8	6.8	0.4
Cc1cc(=O)[nH]c(N=N/C(=N/Nc2ccc(O)cc2)c2ccccc2)n1	0.0	40.1	-94.1	11.0	12.0*
Cc1ccc(-n2cc(CN3CCC(CO)(Cc4ccccc4)CC3)cn2)cc1	0.9	37.4	-60.9	-6.7	?
Nc1ccc(Nc2ccc([N+](=O)[O-])cc2[N+](=O)[O-])cc1	-0.3	19.0	-19.9	102.2*	0.0
COc1cc(NC(=O)Cc2nn(C)c(=O)c3ccccc23)cc(OC)c1	-0.1	-16.9	-37.4	nt	1.3
SMILES	Bfl-1 A1 inh	T cruzi repl	KLF5 inhibitor	Beta apoptosis	HIF act
Oc1ccc(Cl)cc1CNc1cccc2cccnc12	-0.3	0.4	-7.9	64.6	-1.3
Cc1cccc(N2CCN(S(=O)(=O)c3c(C)nc4scc(C)n4c3=O)CC2)c1C	-0.1	10.6	-15.4	15.4	-0.4
Fc1ccc(Sc2ccccc2CNC2=NCCN2)cc1	-0.4	62.8*	-14.2	6.1	-0.1
CCc1ccc(S(=O)(=O)Nc2cc(SCC(=O)O)c(O)c3ccccc23)cc1	0.1	-8.1	-3.9	-21.6	-0.2
Clc1ccc(CSc2nnc(-c3ccncc3)s2)cc1	-0.2	59.4*	-18.4	-5.5	3.3
NC(=O)c1ccc(Nc2ccc([N+](=O)[O-])cc2[N+](=O)[O-])cc1	0.3	43.4	-7.2	2.0	-0.9
Cc1ccc(C(C)(O)CS(=O)(=O)Cc2ccccc2)cc1 (stereo unspecified)	0.1	4.5	-36.7	-3.7	0.6
Cc1nc(NC(=O)c2ccccc2)sc1-c1csc(NCCc2ccccc2)n1	0.5	68.6*	-38.3	10.8	2.2
Cc1noc(C)c1S(=O)(=O)N(CC(=O)NC1CCC(C)CC1)c1ccc(C(C)C)cc1 (stereo unspecified)	-0.2	38.6	-10.2	5.6	0.3
COC(=O)c1ccc(/C=C2/SC(=S)N(CCCC(=O)Nc3ccccn3)C2=O)cc1	-2.2	11.0	6.0	-11.9	-1.1
O=C(OCC(=O)c1c[nH]c2ccccc12)c1ccc([N+](=O)[O-])s1	-0.6	61.4*	-17.7	-1.6	0.3
CC(C)C(C(=O)NCC1CCCO1)N(Cc1ccccc1)C(=O)CNS(=O)(=O)c1ccccc1 (stereo unspecified)	-0.9	4.5	-15.9	5.4	-0.2
COc1ccc(CNC(=S)N/N=C/c2ccc(OC)c(OC)c2)cc1	-3.2	-8.6	-18.7	4.3	0.7
COc1ccc(C(=O)/C=C/C(=O)N(Cc2ccccc2)C(C(=O)NC2CCCCC2)c2ccncc2)c(O)c1 (stereo unspecified)	-0.3	-0.6	-17.8	11.4	-0.6
COc1ccc(Br)cc1C(=O)Nc1ccccc1N1CCCC1	1.5	22.6	nt	6.5	-0.5
O=C(CCCN1C(=O)/C(=C/c2ccccc2)SC1=S)NCCCn1ccnc1	-0.8	-3.4	-2.9	120.8*	-1.3
CSc1nc(C)cc(C)c1C#N	0.1	-21.4	-2.5	-5.3	103.4*

Screens from PubChem.
